High-throughput results as filed in PubChem.
In the library only some 3.1% were active in any assay of this set; here they are far more common.
HSP90 refold inh – HSP90 inhibitors, primary screen, cell lysate, luminescence. Heat shock protein HSP 90 (rabbit reticulocyte lysate; luciferase refolding). inhibition, % at 5.6 µM. hit rate 0.91% among 290,000. Rabbit reticulocyte lysate, luciferase refolding luminescence, 3 h;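 active = inhibition above the screen-wide mean plus 3 SD, computed separately per campaign, cut at about 16% in these data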;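 also: 0% = DMSO wells and 100% = 60 µM geldanamycin wells; inhibitors lower the luminescence because luciferase stays unfolded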
HKDC1 inh – HKDC1 hexokinase inhibitors, primary screen, biochemical, fluorescence, uHTS; hit rate 0.16% among 340,000; recombinant HKDC1, G6PDH/diaphorase resazurin coupled fluorescence; Q2TB90; inhibition, % at 20 µM;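 active = inhibition above about 35% when tested at 20 µM, limit read from the data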;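 also: plate controls were DMSO wells with enzyme for no effect and DMSO wells lacking enzyme for full effect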
Target sequence (Q2TB90 whole entry, looked up): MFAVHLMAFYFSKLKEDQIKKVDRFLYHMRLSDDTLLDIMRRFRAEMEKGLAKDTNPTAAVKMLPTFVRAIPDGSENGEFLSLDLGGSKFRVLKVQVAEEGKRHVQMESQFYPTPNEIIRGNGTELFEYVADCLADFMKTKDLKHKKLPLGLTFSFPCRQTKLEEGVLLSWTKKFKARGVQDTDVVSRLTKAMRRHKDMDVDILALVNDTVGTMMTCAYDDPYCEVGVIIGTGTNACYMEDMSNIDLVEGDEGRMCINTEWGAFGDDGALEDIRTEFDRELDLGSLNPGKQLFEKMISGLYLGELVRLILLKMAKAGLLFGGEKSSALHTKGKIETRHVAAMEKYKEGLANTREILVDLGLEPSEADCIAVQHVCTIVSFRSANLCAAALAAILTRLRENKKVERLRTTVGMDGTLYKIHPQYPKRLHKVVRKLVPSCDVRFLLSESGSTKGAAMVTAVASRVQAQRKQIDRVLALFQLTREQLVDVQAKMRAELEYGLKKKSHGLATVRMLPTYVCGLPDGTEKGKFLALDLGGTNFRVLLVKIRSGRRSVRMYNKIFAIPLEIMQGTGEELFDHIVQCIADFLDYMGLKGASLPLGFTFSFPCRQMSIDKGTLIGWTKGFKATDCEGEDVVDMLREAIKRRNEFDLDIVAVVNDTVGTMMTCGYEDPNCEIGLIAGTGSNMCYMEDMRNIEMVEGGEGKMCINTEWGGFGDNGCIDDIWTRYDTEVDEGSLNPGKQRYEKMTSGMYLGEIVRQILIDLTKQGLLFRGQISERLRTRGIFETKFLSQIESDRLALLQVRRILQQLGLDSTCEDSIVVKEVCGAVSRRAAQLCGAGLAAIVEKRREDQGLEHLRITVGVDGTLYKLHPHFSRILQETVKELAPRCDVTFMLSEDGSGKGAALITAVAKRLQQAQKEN
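Material: recombinant HKDC1 hexokinase; Amount: HKDC1 at 5 µg/mL; Medium: Tris pH 8.0 buffer with MgCl2, Tween-20, BSA, BME; Schedule: 90 min reaction incubation at room temperature, dark; Technique: coupled resazurin fluorescence, excitation 525 nm, emission 613 nm.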
HSF1 activator – HSF-1 activators, primary screen, NIH3T3-HGL cells, MG132 stress, luminescence, single point; NIH3T3-HGL HSF-1 luciferase reporter, 8 h; 100% = twice DMSO control signal; activation, % at 9 µM; hit rate 1.7% among 300,000; AID 504408, 2011;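 active = mean replicate activation of at least 50% with a set share of replicates each reaching 50%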;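 also: 0% = median of the neutral control wells and 100% = twice that signal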
Hsp70 act – Hsp70 transcriptional activators, primary screen, cell-based, HeLa, Hsp70 promoter luciferase, luminescence, 10 µM | HeLa Hsp70 promoter luciferase reporter; scaled: vehicle 0, proteasome-inhibitor control 100% | activation, % at 10 µM | hit rate 0.04% among 200,000 | AID 1203, 2008;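 active = activation above the mean across all tested compounds plus 3 SD, cutoff set per campaign, cut at about 5.5% in these data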;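 also: 100% = MG132 at 30 µM as the positive control and 0% = DMSO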
Tb hexokinase – Trypanosoma brucei hexokinase 1 inhibitors, primary screen, biochemical, G6PDH-coupled NADH absorbance, MLSCN library. recombinant TbHK1, G6PDH-coupled NADH A340. AID 1430, 2008. hexokinase 1 [Trypanosoma brucei]. hit rate 0.11% among 220,000. inhibition, % at 10 µM;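 active = inhibition of 50% or more in the single-dose primary screen; inactive = inhibition below 50%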
HSF1 inh – HSF1 inhibitors in luciferase reporter cells, primary screen, cell-based, NIH3T3, luminescence. NIH3T3-HGL HSE-luciferase, MG132-induced, luminescence 8 h; active compounds read low. activity change, negative = inhibition, % at 7.5 µM (by protocol). hit rate 0.77% among 300,000. AID 2098, 2009;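 active = more than half of replicate wells show activity change below -50%, luminescence cut by over half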;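 also: luciferase reports HSF-1 transcriptional activity via heat shock element; 0% = median of DMSO wells and -100% = zero luminescence signal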
* hit, by the source's call; ? = inconclusive; . = no result shown.

SMILES	HSP90 refold inh	HKDC1 inh	HSF1 activator	Hsp70 act	Tb hexokinase	HSF1 inh
C=CCn1cc(/C=N/Nc2nc3ccccc3[nH]2)c2ccccc21	-1.1	-4.9	268.5*	-0.3	-20.5	181.4
Cc1cccn2c(=O)c3cc(C(=O)N4CCCCC4)sc3nc12	-2.9	1.7	16.0	.	.	7.4
CCCCn1c(N)c(N(CCOC)C(=O)COC(=O)c2ccccc2NCCO)c(=O)[nH]c1=O	.	-6.0	.	.	.	.
COC(=O)N1C(=O)[C@@](c2ccccc2)(C2CCCCC2)N1C(=O)OC	2.6	7.0	?	.	.	35.1
CCN(CC)c1ccc(/C=N\NC(N)=O)cc1	2.1	-9.1	-7.2	-0.4	-50.9	-1.6
COc1cc(NC(=O)c2ccccc2Cl)ccc1NC(=O)c1ccco1	3.2	5.7	71.2*	0.7	-7.4	54.7
COc1ccc(CSCCNC(=S)Nc2ccccc2)cc1Cl	-0.1	2.7	26.2	-0.2	8.1	22.3
CCCN(CCC)C(=O)c1cc2c(=O)n3cccc(C)c3nc2s1	-2.5	2.7	1.8	.	.	-3.3
COc1cccc(OCc2ccc(Cl)cc2)c1C#N	1.1	1.0	61.3*	.	-1.8	39.6
COc1ccc(C(=O)NCCCn2cccn2)cc1OC1CCN(C(C)=O)CC1	2.2	-1.3	-19.6	.	.	-9.9
O=C(CC1Sc2ccccc2NC1=O)NNc1ccc(F)cc1 (centres undefined)	.	1.9	.	.	.	.
Nc1nc(NCCO)nc(NC2CCCCC2)c1[N+](=O)[O-]	-1.5	-0.2	-73.5	.	.	-68.8*
COc1ccc(CC(=O)NCc2ccc3c(c2)OCO3)cc1	-2.5	3.1	4.4	0.3	6.7	-3.4
C#CCOCCOCCOCCNc1nc(N2CCN(C(=O)[C@H](CCCCN)n3cc(CN)nn3)CC2)nc(N2CCN(C(=O)[C@H](CCCN=C(N)N)n3cc(C(N)[C@H](C)CC)nn3)CC2)n1 (some centres undefined)	.	-2.0	.	.	.	.
CCn1c(CSCc2ccc(C)cc2)n[nH]c1=S	0.3	-3.3	-9.0	.	.	0.8
O=C(CSc1nnc(-c2ccc(F)cc2)c2ccccc12)Nc1ccccc1	3.7	-3.0	82.7*	-0.3	0.6	54.0
CCn1nc(C)c(/C=N/NC(=O)c2c[nH]c3ccccc23)c1C	4.3	-11.7	-75.6	-0.4	-9.9	-70.1*
CC(C)c1ccc(NC(=O)N(CCc2nc3ccccc3[nH]2)C2CCCC2)cc1	3.0	8.7	-60.4	-0.3	9.1	-60.9*
CCS(=O)(=O)C(=C1NCCO1)S(=O)(=O)CC	-2.4	-8.9	51.7*	-0.2	0.5	10.1
COc1ccc(N2CCN(C(=O)Cc3ccc(-n4c(=O)[nH]c5ccccc5c4=O)cc3)CC2)cc1	-2.9	4.2	-68.8	-0.2	5.1	-57.6*
COC(=O)c1csc(S(=O)(=O)N2CCOCC2)c1OC	-5.0	-3.3	0.5	.	.	-0.2
NC(=O)COC(=O)c1cc(=O)[nH]c2ccccc12	-0.7	-5.0	-71.1	.	-10.5	-62.5*
CN(CC(=O)NCc1cccnc1)S(=O)(=O)c1ccc2c(c1)c(=O)n(C)c(=O)n2C	-1.1	-2.9	-88.9	-0.1	-4.8	-85.5*
Cc1cccc(N2CCN(C(=O)c3cc(S(=O)(=O)N4CCCC4)cn3C)CC2)c1C	-2.1	0.4	-4.4	.	.	-9.9
Cc1ccc(S(=O)(=O)NNC(=O)c2cnn(-c3ccccc3)c2C(F)(F)F)cc1	2.6	-5.1	-4.9	.	10.5	2.0
SMILES	HSP90 refold inh	HKDC1 inh	HSF1 activator	Hsp70 act	Tb hexokinase	HSF1 inh
Cc1ccc(C=Nc2ccccc2C(N)=O)cc1	1.5	-10.6	66.0*	-0.1	-14.8	54.9
Cc1c(C#N)c(O)n(CCO)c(=O)c1N=Nc1ccc2c(c1)COC2=O	15.0	-0.7	67.5*	.	-10.5	67.1
O=C(C=C=Nc1ccccc1)C(=O)N=C=Cc1ccccc1	4.0	6.3	223.7*	.	-18.7	170.1
Cc1cccc(NS(=O)(=O)c2c(C)nc3scc(C)n3c2=O)c1	-0.5	-5.3	10.3	.	.	6.4
CC(C)c1onc(C(=O)N2CCN(C(c3ccccc3)c3ccccc3)CC2)c1[N+](=O)[O-]	5.6	-2.7	-62.0	-0.4	-3.5	-56.8*
COc1ccc(Cc2nc(C(=O)Nc3ccccc3)cs2)cc1	-5.1	-2.1	58.9*	0.1	27.4	26.6
